Screening data (PubChem BioAssay)
PGC1a acetyl inh – lowers PGC1a acetylation signal in U2OS cells. AlphaScreen anti-acetyl-lysine; with virally co-expressed GCN5 acetyltransferase. inhibition, % at 15.6 µM. actives 0.17% (n = 350,000);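 active = every replicate shows inhibition of at least 40%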;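 note: 0% = neutral control wells and 100% = positive control wells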
PAX8 inh HTS – inhibitors of PAX8 transcriptional activity in RMG-I cells. RMG-I TPO-luciferase reporter, SteadyGlo, 24 h. actives 1.2% (n = 360,000). inhibition, % at 12.6 µM;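 active = mean replicate inhibition at least 60% with every replicate also reaching 60%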;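 note: luciferase light reporting Pax8 driven TPO promoter activity; plate controls were median of neutral control wells for no effect and mitoxantrone controls for full effect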
FN deposit inh – fibronectin deposition inhibition. AH1F fibroblasts, Alexa488-fibronectin deposition fluorescence, overnight. inhibition, % at 12.6 µM. actives 0.086% (n = 350,000). AID 743247;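 active = mean inhibition across replicates of 30% or more, regardless of how many single replicates reach that level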;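 note: positive control wells lacked labelled fibronectin entirely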
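Material: AH1F fibroblast monolayer depositing Alexa488-labelled fibronectin into matrix | Input: 10000 AH1F cells/well | Medium: DMEM plus 2% serum, read in PBS | Reagent: Alexa488-fibronectin, 24 nM final in well | Compound dosing: One dose per compound, pinned | Schedule: 1 h adhesion, overnight exposure | Measured by: Fluorescence at 485 nm excitation, 525 nm emission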
HIV Env fusion – inhibitors of HIV Env-mediated cell fusion | HeLa-JRFL Env/CEM21 cell fusion, luciferase | inhibition, % at 12.3 µM | actives 1.1% (n = 360,000);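 active = mean replicate inhibition score of at least 50 and every replicate individually at or above 50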;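 note: 0% = plate neutral controls and 100% = maraviroc near 300 nM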
FGF22 binding – FGF22 (human) thermal shift binding; Q9HCT0; recombinant FGF22 thermal shift, SYPRO orange fluorescence; percent of sucrose octasulfate shift, DMSO zero; activity (Tm shift, normalised), % at 9.99 µM; actives 1.5% (n = 340,000); AID 651658;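 active = mean Tm shift, scaled 0 neutral to 100 positive control, at about 1.3% or above, every replicate too, limit read from the data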
Target sequence (Q9HCT0 whole entry, looked up): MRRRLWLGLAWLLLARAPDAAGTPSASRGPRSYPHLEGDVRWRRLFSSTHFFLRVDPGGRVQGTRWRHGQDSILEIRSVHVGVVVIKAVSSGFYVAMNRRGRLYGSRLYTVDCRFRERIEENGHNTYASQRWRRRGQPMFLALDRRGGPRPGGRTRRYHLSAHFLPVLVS
EWS-Fli inh – blocks EWS/Fli oncoprotein-driven transcription. A673 NR0B1-luciferase reporter, viability-normalised. inhibition, % at 12.6 µM. actives 0.67% (n = 350,000). AID 651661;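 active = mean inhibition of at least 50% after viability correction, with every replicate also passing that limit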;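 note: firefly luciferase signal divided by Alamar Blue viability fluorescence both relative to DMSO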
Starred values were filed as active, the others as inactive; . = no result given; [ ] = another dose, or the depositor's remark. In the library only some 3.1% were active in any assay of this set; here they are far more common.

SMILES | PGC1a acetyl inh | PAX8 inh HTS | FN deposit inh | HIV Env fusion | FGF22 binding | EWS-Fli inh
Cc1ccc(S(=O)(=O)N2C[C@H]3C(=O)C[C@@H](c4ccccc4)N(S(=O)(=O)c4ccc(C)cc4)[C@H]3C[C@H]2c2cccc3ccccc23)cc1 | -7 | -3 | -8 | -1 | 0 | 7
COc1cc(C=CC(=O)c2ccccc2)cc(OC)c1OC | . | 22 | -3 | -50 | 0 | -4
CO[C@@H]1CN(C)C(=O)c2cc(NC(=O)NC(C)C)ccc2OC[C@@H](C)N(C)C[C@H]1C | -1 | . | -9 | . | 0 | -14
COc1ccc2c3c(n(C)c2c1)[C@H](CO)N(C(=O)Nc1ccc(F)cc1)CC31CCN(Cc2cccc(F)c2)CC1 | . | . | . | 47[16.7 µM] | 0 | 30
C[C@@H]1CCCCO[C@@H](CN(C)CC2CCCCC2)[C@H](C)CN([C@H](C)CO)C(=O)c2cc(NS(=O)(=O)c3ccc(Cl)cc3)ccc2O1 | 5 | 92* | . | -23[16.7 µM] | 0 | 24
C[C@@H]1CN([C@H](C)CO)C(=O)c2cc(-c3cncnc3)cnc2O[C@@H]1CN(C)C(=O)Nc1ccc2c(c1)OCO2 | -1 | . | . | -10[16.7 µM] | 0 | -2
CN(c1cc2c(c3c1ccn3C)C1CCC2C1)C1CCCCC1 (centres undefined) | 78* | 4 | 13 | -10 | 0 | 7
COc1ccc(S(=O)(=O)Nc2ccccc2C)cc1C(=O)N1CCOCC1 | 102* | 3 | -3 | 3 | 43 | 3
C[C@@H]1CCCCO[C@H](CN(C)C)[C@H](C)CN([C@H](C)CO)C(=O)c2cc(N(C)C)ccc2O1 | 3 | -9 | . | 8[16.7 µM] | . | 1
Clc1ccccc1CN1CCN(CCCc2ccccc2)CC1 | -1 | -6 | 1 | -1 | 43* | 21
C[C@H]1CN([C@@H](C)CO)C(=O)c2cccc(NS(=O)(=O)c3ccc(F)cc3)c2O[C@H]1CN(C)Cc1ccncc1 | 10 | 13 | . | . | 0 | 6
CCNC(=O)NC(=O)CSc1ccccc1F | 2 | . | . | . | . | .
COc1cc(/C=N/NC(=O)c2cccnc2)ccc1OCC(=O)Nc1ccc(C)cc1 | . | 8 | 1 | -12 | 44* | -19
CC1=CC(C)(C)N(C(=O)CCl)c2cc(C)ccc21 | -5 | 18 | -2 | -22 | 0 | 68*
CO[C@H]1CN(C)C(=O)c2cc(NS(C)(=O)=O)ccc2OC[C@@H](C)N(C(=O)NC(C)C)C[C@H]1C | -1 | -3 | . | -3[16.7 µM] | . | 3
COc1cccc(C#Cc2ccc([C@@H]3[C@@H](CO)N(C(=O)C4CCCCC4)[C@H]3C#N)cc2)c1 | -22 | 70* | -10 | 32[16.7 µM] | 0 | 14
O=C(C[C@@H]1CC[C@@H]2[C@H](COC[C@H](O)CN2Cc2ccc(Cl)cc2)O1)NCc1ccccc1Cl | -44 | -7 | -2 | . | -1 | -4
C(=C\c1ccc(C2[C@H]3CNC[C@@H]2N3CC2CCOCC2)cc1)/c1ccccc1 (some centres undefined) | 0 | -18 | -10 | . | 0 | -13
C[C@H]1CN([C@@H](C)CO)C(=O)Cc2cc(NC(=O)Nc3ccc(C(F)(F)F)cc3)ccc2O[C@H]1CN(C)S(=O)(=O)c1ccc(F)cc1 | -7 | 40 | . | -4[16.7 µM] | . | 54*
Cc1nnc(N/N=C/c2cccc(C(F)(F)F)c2)n1N | 0 | 108* | 0 | 0 | -1 | -2
COc1ccc(S(=O)(=O)N2CCCCN3[C@H](CO)[C@H](c4ccc(C#CC(C)C)cc4)[C@H]3C2)cc1 | -11 | 77* | 5 | . | -1 | 35
O=C1/C(=C\c2ccccc2)SC(=S)N1CCC(=O)N1CCCCC1CCO (centres undefined) | 8 | 48 | 11 | -1 | -1 | .
Cc1[nH]c2ccc(C(C)C)cc2c1CC(=O)O | 76* | 15 | -5 | 11 | 0 | 3
CN(C)C(=S)SCC(=O)Nc1ccc(Cl)cc1Cl | . | -17 | . | 19 | 1.4* | 75*
O=S(=O)(NCCc1csc(-c2cccnc2)n1)c1ccc(Cl)s1 | 1 | 8 | 7 | 122* | 0 | 14
SMILES | PGC1a acetyl inh | PAX8 inh HTS | FN deposit inh | HIV Env fusion | FGF22 binding | EWS-Fli inh
O=C(O)C[C@H]1C[C@@H]2c3cc(NC(=O)Nc4ccc(F)cc4)ccc3O[C@@H]2[C@H](CO)O1 | 4 | . | -14 | . | 0 | 4
O=C(C[C@H]1CC[C@@H]2[C@H](COC[C@@H](O)CN2CC2CCOCC2)O1)N1CCOCC1 | 6 | -4 | 0 | . | 0 | 10
C[C@H]1CN([C@@H](C)CO)S(=O)(=O)c2ccc(C#CC3CCCC3)cc2O[C@H]1CN(C)C(=O)Cc1ccccc1 | -23 | 52 | . | 4[16.7 µM] | 0 | 11
O=C(O)Cc1cc(=O)[nH]n(-c2ccccc2)c1=O | -3 | 0 | 2 | 23 | 0 | -2
Cc1cccc(C)c1NC(=O)C1C(c2ccccc2)=Nc2ccccc2N1C(=O)c1cnccn1 (centres undefined) | . | -44 | -1 | 64* | . | -44
C[C@H](CO)N1C[C@H](C)[C@@H](CN(C)C(=O)NC2CCCCC2)Oc2cc(C#Cc3ccc(F)cc3)ccc2S1(=O)=O | 13 | 82* | -20 | 0[16.7 µM] | 0 | 6
CC(=O)Nc1ccc(NC(=O)c2c([N+](=O)[O-])c(C(C)(C)C)nn2C)cc1 | . | 4 | 1 | 10 | 0 | 7
C[C@@H]1CN([C@H](C)CO)S(=O)(=O)c2ccc(-c3ccccc3)cc2O[C@@H]1CN(C)Cc1ccccc1 | -12 | . | 8 | 65*[16.7 µM] | . | 21
Cc1ccc(S(=O)(=O)NC(CC(=O)OCc2ccccc2)C(=O)OCc2ccccc2)cc1 (centres undefined) | -11 | -4 | 1 | 0 | 30* | 7
O=C1[C@H](Cc2ccccc2)NCCCC[C@@H](c2ccc(Cl)cc2)N1Cc1ccccc1 | . | 15 | -5 | 19 | 0 | 6
C[C@H]1CN([C@@H](C)CO)C(=O)c2cccc(NC(=O)c3ccncc3)c2O[C@H]1CN(C)S(=O)(=O)c1cccs1 | 8 | . | . | . | 0 | -6
CCN(c1ccccc1)S(=O)(=O)c1cc2c(cc1C)N(C)CCO2 | 12 | 6 | 7 | 17 | 43* | -8
Cn1cnc(S(=O)(=O)N2CCN(c3ccccc3)CC2)c1 | -5 | -5 | 33* | -3 | 0 | 3
Cc1ccc(S(=O)(=O)Nc2ccc3c(c2)C(=O)N([C@@H](C)CO)C[C@@H](C)[C@@H](CN(C)C(=O)Nc2cccc4ccccc24)OCCCC[C@H](C)O3)cc1 | -10 | 10 | 7 | 24[16.7 µM] | 0 | -1
COc1cc(/C=C/C(=O)N2CCCN(C(=O)/C=C/c3cc(OC)c(OC)c(OC)c3)CC2)cc(OC)c1OC | 7 | -8 | 9 | -9 | . | .
